According to ChEMBL document CHEMBL1158857, “New steroidal alkaloids from Buxus longifolia” (1997):

Legend:
[1] = system: Salmonella typhi; test: (§1) Antibacterial activity against Salmonella typhi assessed per 100 uL of nutrient broth after 24 hrs by tube broth dilution method; format: functional, Salmonella enterica subsp. enterica serovar Typhi
Method in brief: (§2)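 Tube broth dilution in nutrient broth against sensitive Salmonella typhi: 0.1 mL culture (10^4-10^6 cells/mL) was added to tubes holding 1 mL of test sample at different concentrations plus 1 mL nutrient broth. Tubes were incubated 24 h at 37 °C, growth inhibition was observed, and MIC was recorded. Ampicillin was run the same way as the standard.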

[2] = system: Shigella flexneri; test: Antibacterial activity against Shigella flexneri at 100 ug/100 uL after 24 hrs by tube broth dilution method; format: functional
[3] = system: Shigella flexneri; test: Antibacterial activity against Shigella flexneri at 200 ug/100 uL after 24 hrs by tube broth dilution method; format: functional
[4] = system: Salmonella typhi; test: as §1; format: functional, Salmonella enterica subsp. enterica serovar Typhi; method in brief: as §2; remark: listed apart in the source
[5] = system: Pseudomonas aeruginosa; test: Antibacterial activity against Pseudomonas aeruginosa at 100 ug/100 uL after 24 hrs by tube broth dilution method; format: functional
[6] = system: Pseudomonas aeruginosa; test: Antibacterial activity against Pseudomonas aeruginosa at 200 ug/100 uL after 24 hrs by tube broth dilution method; format: functional
[7] = system: Pseudomonas aeruginosa; test: Antibacterial activity against Pseudomonas aeruginosa assessed per 100 uL of nutrient broth after 24 hrs by tube broth dilution method; format: functional
Method in brief: (§3)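 Tube broth dilution in nutrient broth. Sensitive bacterial culture (0.1 mL of 10^4-10^6 cells/mL) added to tubes holding 1 mL test sample at different concentrations plus 1 mL nutrient broth. Incubated 24 h at 37 °C, then growth inhibition scored visually. Ampicillin run the same way as reference. Minimum inhibitory concentration taken from the dilution series.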

[8] = system: Escherichia coli; test: Antibacterial activity against Escherichia coli at 100 ug/100 uL after 24 hrs by tube broth dilution method; format: functional
[9] = system: Escherichia coli; test: Antibacterial activity against Escherichia coli at 200 ug/100 uL after 24 hrs by tube broth dilution method; format: functional
[10] = system: Salmonella typhi; test: Antibacterial activity against Salmonella typhi at 100 ug/100 uL after 24 hrs by tube broth dilution method; format: functional, Salmonella enterica subsp. enterica serovar Typhi; parameters: unit not given here
[11] = system: Salmonella typhi; test: Antibacterial activity against Salmonella typhi at 200 ug/100 uL after 24 hrs by tube broth dilution method; format: functional, Salmonella enterica subsp. enterica serovar Typhi; parameters: unit not given here
[12] = system: Escherichia coli; test: Antibacterial activity against Escherichia coli assessed per 100 uL of nutrient broth after 24 hrs by tube broth dilution method; format: functional; method in brief: as §3

Structure (SMILES) | MIC [1] [µg] | inhibition zone (IZ) [2] [mm] | inhibition zone (IZ) [3] [mm] | MIC [4] [µg] | inhibition zone (IZ) [5] [mm] | inhibition zone (IZ) [6] [mm] | MIC [7] [µg] | inhibition zone (IZ) [8] [mm] | inhibition zone (IZ) [9] [mm] | inhibition zone (IZ) [10] | inhibition zone (IZ) [11] | MIC [12] [µg]
CC1(C)S[C@@H]2[C@H](NC(=O)[C@H](N)c3ccccc3)C(=O)N2[C@H]1C(=O)O [AMPICILLIN] | 30 | 11 | 11 | 30 | 11 | 11 | 40 | 11 | 12 |  |  | 
CN[C@@H](C)[C@H]1[C@H](O)C[C@@]2(C)[C@@H]3CC[C@H]4C(C)(C)[C@@H](N(C)C)C=C[C@@]45C[C@@]35CC[C@]12C [BUXASAMARINE] | 100 |  | 7 | 150 | 7 | 9 | 50 |  |  | 6 | 8 | 
C=C1[C@@H](N(C)C(C)=O)CC[C@]23C[C@]24CC[C@]2(C)[C@@H]([C@H](C)NC)CC[C@@]2(C)[C@@H]4CC[C@@H]13 [CYCLOBUXAMIDINE] | 150 |  |  |  |  |  |  |  | 6 | 6 | 6 | 200
CC(=O)O[C@@H]1C[C@@]2(C)[C@@H]3C[C@@H]4OC[C@]5(C)[C@@H](NC(=O)c6ccccc6)CCC(=CC3=CC[C@]2(C)[C@H]1[C@H](C)N(C)C)[C@@H]45 [CYCLOBUXEINE F] | 100 | 7 | 7 | 100 | 6 | 8 | 10 |  |  | 7 | 8 | 
